From paper PMC6146380 (Acta Pharmaceutica Sinica. B, 2018)
Where a name gives a salt, the structure may show the parent alone. Read-outs that look alike come from different tables or passages of the source.

Legend:
A549 cells [1] = assay: MTT cytotoxicity assay; type: cell-based, human; conditions: read-out: IC50 (in vitro cytotoxicity)
Procedure, shortened: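 A549 cells seeded at 5 × 10³/well in DMEM with 10% FBS and antibiotics, preincubated 24 h at 37 °C, 5% CO₂. Test drug in PBS added at various concentrations for 48 h; untreated controls received fresh medium. MTT (5 mg/mL stock) added for 4 h, formazan dissolved in DMSO, absorbance read at 490 nm. Triplicate measurements.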

HUVEC = assay: Cellular uptake of FITC-labeled peptides by flow cytometry, HUVEC; type: cell-based, human; conditions: 5 × 10^−6 mol/L, 4 h
Procedure, shortened: (§1)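 Cells grown in DMEM with 10% FBS at 37 °C, 5% CO₂. Seeded at 8 × 10⁴ cells/well and incubated overnight. FITC-labeled peptides (N-terminal Cys–maleimide-FITC) added at a final 5 × 10⁻⁶ mol/L for 4 h. Cells then trypsinized, centrifuged, resuspended in PBS and analysed by flow cytometry. Fluorescence signal compared between labeled peptides.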

C6 cells = assay: Cellular uptake of FITC-labeled peptides by flow cytometry, C6; type: cell-based, rat; conditions: 5 × 10^−6 mol/L, 4 h
Procedure, shortened: as §1

U87 cells = assay: Cellular uptake of FITC-labeled peptides by flow cytometry, U87; type: cell-based, human; conditions: 5 × 10^−6 mol/L, 4 h
Procedure, shortened: as §1

A549 cells [2] = assay: Cellular uptake of FITC-labeled peptides by flow cytometry, A549; type: cell-based, human; conditions: 5 × 10^−6 mol/L, 4 h
Procedure, shortened: as §1

N.N.O=C([O-])C1(C(=O)[O-])CCC1.[Pt+2] [carboplatin]
IC50 (A549 cells [1]; A549 cells, MTT assay, 48 h treatment, triplicate): 138 µM

Nc1ccn([C@@H]2O[C@H](CO)[C@@H](O)C2(F)F)c(=O)n1 [gemcitabine, Gemcitabine hydrochloride]
IC50 (A549 cells [1]; Homo sapiens, A549, 48 h): 4.83 µM

FITC-D(CRGERPPR)
mean fluorescent intensity, times higher than that of FITC-CRGERPPR (HUVEC): ~13.1 times | mean fluorescent intensity, times higher than that of FITC-D(CRPPREGR) (HUVEC): 5.7 times | mean fluorescent intensity, times higher than FITC-D(CRPPREGR) (C6 cells): 2.9 times | mean fluorescent intensity, times higher than that of FITC-CRGERPPR (C6 cells): 5.4 times | mean fluorescent intensity, times higher than FITC-D(CRPPREGR) (U87 cells): 3.5 times | mean fluorescent intensity, times higher than that of FITC-CRGERPPR (U87 cells): 3.3 times | FITC-positive ratio, times higher than that of FITC-CRGERPPR (A549 cells [2]): 1.6 times | FITC-positive ratio, times higher than that of FITC-D(CRPPREGR) (A549 cells [2]): 1.3 times
